Reference: PubChem BioAssay
Active and inactive are the calls of the source.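 The calls were made as follows, unless noted: active = viability loss from added drug above about 55%, and viability with drug at most 40%, in both replicates (limit read from the data, passing the limit was not always enough); inconclusive = both conditions met in only one replicate; inactive = neither replicate meets both conditions.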

How the values were obtained:
[1] = reducers of endogenous Her2 protein level, primary screen, SKBR3 breast tumor cells, AlphaScreen, ATP viability (AID 461;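 active = Her2 level under about 52% in both replicate screens, with viability over 70% of control, limit read from the data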;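 as to Her2 level: lower value means less Her2 protein in the cells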;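 as to viability: percent of carrier control wells set as 100% viability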); conditions: 18-24 h, measured here: SKBR3 viability, ATP luminescence, at 10 µM
[2] = biological target: Receptor tyrosine-protein kinase erbB-2 (Homo sapiens) (UniProt P04626); assay: as above; conditions: 18-24 h, at 10 µM, stronger effect = lower value
Receptor tyrosine-protein kinase erbB-2 (Homo sapiens), sequence (P04626 whole entry, looked up): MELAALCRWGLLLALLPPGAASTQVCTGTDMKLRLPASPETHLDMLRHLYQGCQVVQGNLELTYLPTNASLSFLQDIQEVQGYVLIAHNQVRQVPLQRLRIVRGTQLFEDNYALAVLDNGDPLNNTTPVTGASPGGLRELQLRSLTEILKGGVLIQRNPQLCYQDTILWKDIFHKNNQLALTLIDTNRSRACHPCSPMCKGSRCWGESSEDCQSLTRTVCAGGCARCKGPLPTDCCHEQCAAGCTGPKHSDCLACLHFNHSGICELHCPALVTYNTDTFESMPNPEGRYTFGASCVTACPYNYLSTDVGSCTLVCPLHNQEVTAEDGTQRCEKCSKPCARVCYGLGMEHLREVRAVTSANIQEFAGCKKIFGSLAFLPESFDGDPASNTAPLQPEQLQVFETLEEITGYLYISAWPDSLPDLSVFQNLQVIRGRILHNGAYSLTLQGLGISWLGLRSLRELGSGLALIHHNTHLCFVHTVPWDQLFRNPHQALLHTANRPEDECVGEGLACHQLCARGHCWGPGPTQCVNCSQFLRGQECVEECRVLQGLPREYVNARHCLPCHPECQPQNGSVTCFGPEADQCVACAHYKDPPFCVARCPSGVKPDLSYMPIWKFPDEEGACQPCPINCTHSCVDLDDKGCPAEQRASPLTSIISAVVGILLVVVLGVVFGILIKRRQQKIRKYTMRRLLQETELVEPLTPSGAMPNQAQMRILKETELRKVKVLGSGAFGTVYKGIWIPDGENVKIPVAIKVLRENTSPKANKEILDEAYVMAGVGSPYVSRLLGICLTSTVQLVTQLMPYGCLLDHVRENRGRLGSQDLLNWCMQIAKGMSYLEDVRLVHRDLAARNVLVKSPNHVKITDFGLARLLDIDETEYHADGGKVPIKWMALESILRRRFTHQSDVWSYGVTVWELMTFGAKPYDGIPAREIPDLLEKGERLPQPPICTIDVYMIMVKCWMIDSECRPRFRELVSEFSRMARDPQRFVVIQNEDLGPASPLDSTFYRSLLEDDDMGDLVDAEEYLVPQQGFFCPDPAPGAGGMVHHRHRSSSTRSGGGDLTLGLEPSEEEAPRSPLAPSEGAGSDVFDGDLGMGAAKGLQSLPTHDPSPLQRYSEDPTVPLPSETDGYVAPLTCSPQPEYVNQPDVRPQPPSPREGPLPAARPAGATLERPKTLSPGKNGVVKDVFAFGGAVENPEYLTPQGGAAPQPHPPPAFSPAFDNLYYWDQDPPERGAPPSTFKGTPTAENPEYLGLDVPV

[3] = SK-BR-3 cell growth inhibitors, pilot screen, 24 h, human (AID 572;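 active = viability at or below 10% of carrier control in both of two separate runs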;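 also: compound exposure lasted between 18 and 24 h rather than exactly 24 h; 100% = carrier-treated control wells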); conditions: SK-BR-3 viability, CellTiter-Glo luminescence, at 10 µM, stronger effect = lower value
[4] = HUVEC growth inhibition – cell-based, human, primary screen (AID 575;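 active = viability at or below 30% in both replicate assays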;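 also: 100% = median of untreated cell wells with 0.1% DMSO on each plate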); conditions: HUVEC proliferation, CellTiter-Glo luminescence, 72 h; at 10 µM; stronger effect = lower value
Outline: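 System – primary HUVEC, no more than 12 passages · Medium – Low-serum (2% FBS) EBM, supplemented · Times – 72 h exposure, 37 °C, 5% CO2, 30 min RT equilibration · Measured by – luminescent ATP assay · Read-out – % viability relative to median vehicle-well signal on each plate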

[5] = growth inhibitors of H69AR lung tumor, primary screen, human, duplicate replicates (AID 580;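 active = viability at or under a set limit in both replicates, limit being median viability minus 3 SD, cut at about 48% in these data, passing the limit was not always enough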;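 also: 100% = mean luminescence of untreated wells and 0% = no signal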); conditions: H69AR lung tumor cells viability, ATP luminescence, 72 h; at 10 µM; stronger effect = lower value
[6] = reversal of MRP1-mediated doxorubicin resistance, pilot screen, H69AR cells, doxorubicin co-treatment (AID 601); conditions: CellTiter-Glo, 72 h, at 10 µM; for differential viability (reversal): stronger effect = higher value
[7] = 384-well plate pilot, post-Golgi transport modulator project, inhibition of yeast transport mutant growth (AID 636; in the data active = inhibition above about 31%); conditions: absorbance 615 nm, about 18 h, stronger effect = higher value
[8] = growth suppression of yeast trafficking mutant, preliminary HTS, modulators of trafficking downstream of Golgi apparatus project, 1536-format plate, OD 615 nm (AID 637; in the data active = inhibition above about 30%); conditions: yeast transport mutant growth, absorbance 615 nm, 18 h; stronger effect = higher value
[9] = H69AR cells + 2 uM doxorubicin, measured here: viability with 2 uM doxorubicin, stronger effect = lower value
[10] = H69AR cells, compound alone cytotoxicity

SMILES: O=C(O)CCc1ccc(-c2cccs2)n1CCC(=O)O
- viability [1]: 108%
- Her2 level [2]: 86.5% (inactive)
- viability [3]: 108% (inactive)
- viability [4]: 107% (inactive)
- viability [5]: 85.8% (inactive)
- differential viability (reversal) ([6]; H69AR cells + 2 uM doxorubicin): 1.25% (inactive)
- viability [6, 9]: 84.6%
- viability [6, 10]: 85.8%
- inhibition [7]: -2.24% (inactive)
- inhibition [8]: -1.64% (inactive)

SMILES: Cc1cccc2cc(CN(CCN3CCCC3)C(=O)NC3CCCCC3)c(=O)[nH]c12
- viability [1]: 83%
- Her2 level [2]: 78.5% (inactive)
- viability [3]: 83% (inactive)
- viability [4]: 76.5% (inactive)
- viability [5]: 91% (inactive)
- differential viability (reversal) ([6]; H69AR cells + 2 uM doxorubicin): -1.06% (inactive)
- viability [6, 9]: 92%
- viability [6, 10]: 91%
- inhibition [7]: -6.08% (inactive)
- inhibition [8]: -0.16% (inactive)

SMILES: Cc1nc2sc(C(c3cccc(F)c3)N3CCOCC3)c(O)n2n1 (stereo not given)
- viability [1]: 117%
- Her2 level [2]: 93.5% (inactive)
- viability [3]: 117% (inactive)
- viability [4]: 90.8% (inactive)
- viability [5]: 94.7% (inactive)
- differential viability (reversal) ([6]; H69AR cells + 2 uM doxorubicin): 7.72% (inactive)
- viability [6, 9]: 87%
- viability [6, 10]: 94.7%
- inhibition [7]: -4.79% (inactive)
- inhibition [8]: -3.65% (inactive)

SMILES: CCCn1c(SCC(=O)NCCc2ccccc2)nnc1-c1ccccn1
- viability [1]: 97.5%
- Her2 level [2]: 100% (inactive)
- viability [3]: 97.5% (inactive)
- viability [4]: 108% (inactive)
- viability [5]: 93.9% (inactive)
- differential viability (reversal) ([6]; H69AR cells + 2 uM doxorubicin): -11.1% (inactive)
- viability [6, 9]: 105%
- viability [6, 10]: 93.9%
- inhibition [7]: -2.8% (inactive)
- inhibition [8]: -5.16% (inactive)

SMILES: Cc1ccccc1NC(=O)Cc1nnc(SCC(=O)N2CCN(c3ccccc3)CC2)n1C
- viability [1]: 110%
- Her2 level [2]: 108% (inactive)
- viability [3]: 110% (inactive)
- viability [4]: 101% (inactive)
- viability [5]: 98.2% (inactive)
- differential viability (reversal) ([6]; H69AR cells + 2 uM doxorubicin): 5.74% (inactive)
- viability [6, 9]: 92.5%
- viability [6, 10]: 98.2%
- inhibition [7]: -5.53% (inactive)
- inhibition [8]: -6.67% (inactive)

SMILES: Cc1cccc(Cn2c(=O)n(Cc3ccco3)c(=O)c3ccccc32)c1
- viability [1]: 87%
- Her2 level [2]: 97.5% (inactive)
- viability [3]: 87% (inactive)
- viability [4]: 100% (inactive)
- viability [5]: 92.5% (inactive)
- differential viability (reversal) ([6]; H69AR cells + 2 uM doxorubicin): -9.65% (inactive)
- viability [6, 9]: 102%
- viability [6, 10]: 92.5%
- inhibition [7]: -2.11% (inactive)
- inhibition [8]: 1.15% (inactive)

SMILES: c1coc(-c2nnc(NC3=NCCC3)o2)c1
- viability [1]: 100%
- Her2 level [2]: 94% (inactive)
- viability [3]: 100% (inactive)
- viability [4]: 97.2% (inactive)
- viability [5]: 98.7% (inactive)
- differential viability (reversal) ([6]; H69AR cells + 2 uM doxorubicin): 11.4% (inactive)
- viability [6, 9]: 87.3%
- viability [6, 10]: 98.7%
- inhibition [7]: -5.34% (inactive)
- inhibition [8]: -10.2% (inactive)

SMILES: Cc1ccc(-c2noc(CCC(=O)N3CCN(c4cccc(C(F)(F)F)c4)CC3)n2)cc1
- viability [1]: 87.5%
- Her2 level [2]: 91% (inactive)
- viability [3]: 87.5% (inactive)
- viability [4]: 71.2% (inactive)
- viability [5]: 93.1% (inactive)
- differential viability (reversal) ([6]; H69AR cells + 2 uM doxorubicin): -3.76% (inactive)
- viability [6, 9]: 96.8%
- viability [6, 10]: 93.1%
- inhibition [7]: -3.95% (inactive)
- inhibition [8]: -2.67% (inactive)

SMILES: CCOC(=O)c1sc(=NC(=O)c2ccc(OC)c(OC)c2)n(C)c1C
- viability [1]: 121%
- Her2 level [2]: 84% (inactive)
- viability [3]: 121% (inactive)
- viability [4]: 108% (inactive)
- viability [5]: 65% (inactive)
- differential viability (reversal) ([6]; H69AR cells + 2 uM doxorubicin): -6.65% (inactive)
- viability [6, 9]: 71.7%
- viability [6, 10]: 65%
- inhibition [7]: -5.06% (inactive)
- inhibition [8]: -0.16% (inactive)

SMILES: Cn1c(SCc2cccc3ccccc23)nnc1-c1ccco1
- viability [1]: 76%
- Her2 level [2]: 98.5% (inactive)
- viability [3]: 76% (inactive)
- viability [4]: 126% (inactive)
- viability [5]: 92.4% (inactive)
- differential viability (reversal) ([6]; H69AR cells + 2 uM doxorubicin): 7.87% (inactive)
- viability [6, 9]: 84.5%
- viability [6, 10]: 92.4%
- inhibition [7]: -0.93% (inactive)
- inhibition [8]: -6.94% (inactive)

SMILES: O=C(O)COc1ccc(Oc2ccccc2)cc1
- viability [1]: 102%
- Her2 level [2]: 106% (inactive)
- viability [3]: 102% (inactive)
- viability [4]: 96.1% (inactive)
- viability [5]: 109% (inactive)
- differential viability (reversal) ([6]; H69AR cells + 2 uM doxorubicin): 13.3% (inactive)
- viability [6, 9]: 96%
- viability [6, 10]: 109%
- inhibition [7]: 0.26% (inactive)
- inhibition [8]: -3.55% (inactive)

SMILES: CCCCCn1c(CN2CCN(C)CC2)nc2c1c(=O)n(C)c(=O)n2C
- viability [1]: 103%
- Her2 level [2]: 103% (inactive)
- viability [3]: 103% (inactive)
- viability [4]: 98.4% (inactive)
- viability [5]: 85.9% (inactive)
- differential viability (reversal) ([6]; H69AR cells + 2 uM doxorubicin): -6.67% (inactive)
- viability [6, 9]: 92.5%
- viability [6, 10]: 85.9%
- inhibition [7]: -3.87% (inactive)
- inhibition [8]: -2.67% (inactive)

SMILES: Cc1ccc(-c2cc(C(=O)Nc3cc(C)ccc3C)[nH]n2)c(O)c1
- viability [1]: 102%
- Her2 level [2]: 88% (inactive)
- viability [3]: 102% (inactive)
- viability [4]: 109% (inactive)
- viability [5]: 92.4% (inactive)
- differential viability (reversal) ([6]; H69AR cells + 2 uM doxorubicin): 2.75% (inactive)
- viability [6, 9]: 89.6%
- viability [6, 10]: 92.4%
- inhibition [7]: -3.16% (inactive)
- inhibition [8]: -1.9% (inactive)

SMILES: CCc1nnc(NC(=O)c2ccc(S(=O)(=O)NC3CCCCC3)cc2)s1
- viability [1]: 86.5%
- Her2 level [2]: 69.5% (inactive)
- viability [3]: 86.5% (inactive)
- viability [4]: 74% (inactive)
- viability [5]: 80.1% (inactive)
- differential viability (reversal) ([6]; H69AR cells + 2 uM doxorubicin): 43% (inactive)
- viability [6, 9]: 37.1%
- viability [6, 10]: 80.1%
- inhibition [7]: -5.68% (inactive)
- inhibition [8]: -8.33% (inactive)

SMILES: C/C(NC1CCCC1)=C(/C#N)C(N)=O
- viability [1]: 108%
- Her2 level [2]: 99% (inactive)
- viability [3]: 108% (inactive)
- viability [4]: 116% (inactive)
- viability [5]: 111% (inactive)
- differential viability (reversal) ([6]; H69AR cells + 2 uM doxorubicin): 10.3% (inactive)
- viability [6, 9]: 101%
- viability [6, 10]: 111%
- inhibition [7]: -4.21% (inactive)
- inhibition [8]: 3.11% (inactive)

SMILES: CS(=O)(=O)N1CCCC(C(=O)NCc2ccccc2Cl)C1 (stereo not given)
- viability [1]: 99%
- Her2 level [2]: 89% (inactive)
- viability [3]: 99% (inactive)
- viability [4]: 107% (inactive)
- viability [5]: 86.5% (inactive)
- differential viability (reversal) ([6]; H69AR cells + 2 uM doxorubicin): -4.79% (inactive)
- viability [6, 9]: 91.3%
- viability [6, 10]: 86.5%
- inhibition [7]: -1.3% (inactive)
- inhibition [8]: -0.95% (inactive)

SMILES: CCOc1cccc(-c2nnc3sc(COc4ccc(OC)cc4)nn23)c1
- viability [1]: 72.5%
- Her2 level [2]: 102% (inactive)
- viability [3]: 72.5% (inactive)
- viability [4]: 68.3% (inactive)
- viability [5]: 85.5% (inactive)
- differential viability (reversal) ([6]; H69AR cells + 2 uM doxorubicin): -1.33% (inactive)
- viability [6, 9]: 86.9%
- viability [6, 10]: 85.5%
- inhibition [7]: -1.95% (inactive)
- inhibition [8]: -6.39% (inactive)
